What was measured:
[1] = Pharmacokinetic assessments in rats; type: in vivo, Sprague Dawley rats; conditions: for AUC: male, Sprague-Dawley, rat, plasma, po; for metabolites detected in plasma (Cmax at 30 mpk): rats, oral
[2] = test system: Sprague Dawley rats; assay: Rat stool and urine content, stool form scoring; type: in vivo; conditions: for Increase in stool water: criterion: 10% increase from control; for Stool water dose-response: oral 0.1–3.0 mg/kg, criterion: Yes
How it was run: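 Rats are dosed orally, 3 mg/kg for screening or 0.1, 0.3, 1.0 and 3.0 mg/kg for dose-response, then held in metabolic cages. Urine sodium reduction is measured at 16 h (n = 6 per group; mean ± SEM; one-way ANOVA with Dunnett's test versus vehicle). Stool form is scored 1 (normal) to 5 (watery), and fecal water is given as percent water by weight and percent of control.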

[3] = biological target: T1, human NHE3 (Homo sapiens, UniProt P48764); assay: Cell-based human NHE3 inhibition assay; conditions: species not stated; data not shown
T1 sequence (P48764 26-834): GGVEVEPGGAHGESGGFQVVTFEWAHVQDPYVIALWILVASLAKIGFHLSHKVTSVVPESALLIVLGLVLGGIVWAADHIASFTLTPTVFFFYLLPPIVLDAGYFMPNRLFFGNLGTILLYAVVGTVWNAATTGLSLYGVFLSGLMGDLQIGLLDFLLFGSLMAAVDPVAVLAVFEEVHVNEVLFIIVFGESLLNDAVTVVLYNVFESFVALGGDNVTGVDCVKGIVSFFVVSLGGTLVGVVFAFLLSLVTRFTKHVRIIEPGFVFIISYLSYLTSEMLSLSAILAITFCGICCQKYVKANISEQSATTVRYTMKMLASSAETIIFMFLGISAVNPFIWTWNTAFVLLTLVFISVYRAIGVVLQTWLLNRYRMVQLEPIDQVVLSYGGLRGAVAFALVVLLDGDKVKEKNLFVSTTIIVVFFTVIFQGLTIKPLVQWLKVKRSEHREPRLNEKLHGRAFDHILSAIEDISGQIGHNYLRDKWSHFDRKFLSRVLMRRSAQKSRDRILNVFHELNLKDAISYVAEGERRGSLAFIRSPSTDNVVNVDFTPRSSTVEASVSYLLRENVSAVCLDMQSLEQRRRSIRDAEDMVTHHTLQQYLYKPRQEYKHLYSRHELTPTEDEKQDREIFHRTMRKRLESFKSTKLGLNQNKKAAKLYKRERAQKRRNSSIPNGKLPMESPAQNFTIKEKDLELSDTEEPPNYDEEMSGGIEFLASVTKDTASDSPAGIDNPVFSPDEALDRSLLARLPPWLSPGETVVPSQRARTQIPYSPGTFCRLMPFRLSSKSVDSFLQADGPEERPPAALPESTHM
How it was run: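 Cell deacidification assay in transfected opossum kidney cells overexpressing human or rat NHE3. Test compounds are applied across a dose range, and inhibition of intracellular pH recovery is followed with a pH-sensitive dye. Potency is reported as pIC50 for each species.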

[4] = test system: humans; conditions: clinical trials, cited from earlier work
[5] = test system: dialysis patients with hyperphosphatemia; conditions: cited from earlier work

CN1Cc2c(Cl)cc(Cl)cc2C(c2cccc(S(N)(=O)=O)c2)C1 (stereo not drawn) [Compound 1]
pharmacodynamic (PD) effect in PK studies ([1]; Sprague–Dawley rats): absence of a pharmacodynamic (PD) effect

CN1Cc2c(Cl)cc(Cl)cc2C(c2cccc(S(=O)(=O)NCCOCCOCCNC(=O)c3ccc(C(=O)NCCOCCOCCNS(=O)(=O)c4cccc(C5CN(C)Cc6c(Cl)cc(Cl)cc65)c4)cc3)c2)C1 (stereo not drawn) [Compound 20]
AUC ([1]; 22 mg/kg): < 8 ng·h/mL

CN1Cc2c(Cl)cc(Cl)cc2C(c2ccc(S(=O)(=O)NCCOCCOCCNC(=O)c3ccc(C(=O)NCCOCCOCCNS(=O)(=O)c4ccc(C5CN(C)Cc6c(Cl)cc(Cl)cc65)cc4)cc3)cc2)C1 (stereo not drawn) [Compound 21]
AUC ([1]; 23 mg/kg): < 8 ng·h/mL

CN1Cc2c(Cl)cc(Cl)cc2C(c2cccc(S(=O)(=O)NCCOCCOCCNC(=O)NCCOCCOCCNS(=O)(=O)c3cccc(C4CN(C)Cc5c(Cl)cc(Cl)cc54)c3)c2)C1 (stereo not drawn) [Compound 22]
AUC ([1]; 11 mg/kg): < 19 ng·h/mL

CN1Cc2c(Cl)cc(Cl)cc2C(c2ccc(S(=O)(=O)NCCOCCOCCNC(=O)NCCOCCOCCNS(=O)(=O)c3ccc(C4CN(C)Cc5c(Cl)cc(Cl)cc54)cc3)cc2)C1 (stereo not drawn) [Compound 23]
AUC ([1]; 17 mg/kg): < 8 ng·h/mL

CN1Cc2c(Cl)cc(Cl)cc2[C@H](c2cccc(S(=O)(=O)NCCOCCOCCNC(=O)Nc3ccc(NC(=O)NCCOCCOCCNS(=O)(=O)c4cccc([C@@H]5CN(C)Cc6c(Cl)cc(Cl)cc65)c4)cc3)c2)C1 [Compound 26]
Increase in stool water [2]: Yes | Stool water dose-response [2]: Yes | metabolites detected in plasma (Cmax at 30 mpk) [1]: No metabolites detected | inhibition in the cell assay (maximum reached) [3]: < 100%

CN1Cc2c(Cl)cc(Cl)cc2[C@H](c2cccc(S(=O)(=O)NCCOCCOCCNC(=O)NCCCCNC(=O)NCCOCCOCCNS(=O)(=O)c3cccc([C@@H]4CN(C)Cc5c(Cl)cc(Cl)cc54)c3)c2)C1 [Compound 28, tenapanor]
stool consistency ([4]; versus the placebo): softened stool consistency in a dose-dependent manner | stool frequency and weight ([4]; versus the placebo): increased stool frequency and weight | plasma concentrations ([4]; humans, below the quantification limit in >95% of all plasma samples): < 0.5 ng/mL | plasma samples below the quantification limit (0.5 ng/mL) ([4]; humans): > 95% | Increase in stool water [2]: Yes | Stool water dose-response [2]: Yes | metabolites detected in plasma (Cmax at 30 mpk) [1]: No metabolites detected | serum phosphorus levels [5]: lowered serum phosphorus levels

CN1Cc2c(Cl)cc(Cl)cc2C(c2ccc(S(=O)(=O)NCCOCCOCCOCCNC(=O)NCCOCCOCCOCCNS(=O)(=O)c3ccc(C4CN(C)Cc5c(Cl)cc(Cl)cc54)cc3)cc2)C1 (stereo not drawn) [Compound 35]
AUC ([1]; 5.3 mg/kg): < 19 ng·h/mL

CN1Cc2c(Cl)cc(Cl)cc2C(c2ccc(S(=O)(=O)NCCOCCOCCOCCNC(=O)c3ccc(C(=O)NCCOCCOCCOCCNS(=O)(=O)c4ccc(C5CN(C)Cc6c(Cl)cc(Cl)cc65)cc4)cc3)cc2)C1 (stereo not drawn) [Compound 37]
AUC ([1]; 19 mg/kg): < 9 ng·h/mL

CN1Cc2c(Cl)cc(Cl)cc2C(c2cccc(S(=O)(=O)NCCOCCOCCOCCNC(=O)NCCOCCOCCOCCNS(=O)(=O)c3cccc(C4CN(C)Cc5c(Cl)cc(Cl)cc54)c3)c2)C1 (stereo not drawn) [Compound 38]
AUC ([1]; 1.8 mg/kg): < 75 ng·h/mL

CN1Cc2c(Cl)cc(Cl)cc2C(c2cccc(S(=O)(=O)NCCOCCOCCOCCNC(=O)CCC(=O)NCCOCCOCCOCCNS(=O)(=O)c3cccc(C4CN(C)Cc5c(Cl)cc(Cl)cc54)c3)c2)C1 (stereo not drawn) [Compound 44]
AUC ([1]; 28 mg/kg): < 8 ng·h/mL

Reference: paper PMC9290029 (ACS Medicinal Chemistry Letters, 2022)
